This note sets out measurements from PubChem BioAssay AID651952 (The Scripps Research Institute Molecular Screening Center, 2012).

Out of some 2,400 compounds screened, about 940 (39%) were called active. Only a sample is shown. A number with no mark means an inactive call.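 How the source made its calls: active means inhibition above the plate's mean compound inhibition plus 3 SD, computed per plate (cut at about 22% in these data); inactive means the rest.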

This test can be described thus: inhibition of ATP-evoked calcium response in CHO-Ga16 cells, counter-screen for TAAR1 agonist project, cell-based, fluorescence (AID 651952).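 Further: 0% = EC80 ATP with DMSO and 100% = DMSO wells without ATP.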 The following applies: CHO-Ga16 ATP-induced calcium, Fluo-8 fluorescence; at 3 µM; stronger effect = higher value. Put shortly:
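Test system: parental CHO cells stably overexpressing Gα16, lacking hTAAR1; Timing: 17–24 h seeding, dye 75 min 37 °C, 30 min RT; Signal: Fluo-8 calcium dye fluorescence, excitation 470–495 nm, emission 515–575 nm; Controls: DMSO-only and ATP-stimulated wells; Read-out: % inhibition of ATP-evoked calcium signal.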
In general terms: A counterscreen serves to expose hits that act by an unwanted route or on another target.
What is called inhibition is the change of the read-out against control, counted positive when it falls. As for `c1ccc2c(c1)C(=NC1CCCCC1)NC2=NC1CCCCC1`, the inhibition is 26.3% (active).
Under `O=[N+]([O-])c1cc(S(=O)(=O)NCCc2ccccn2)ccc1Cl` stands 0.96%; under `COC(=O)c1[nH]c2cccc(C)c2c1NC(=O)CN1CCCc2ccccc21`, 22.5% (active).
Under `O=C(N[C@H](C(=O)N1CCC[C@H]1C(=O)NCCc1ccccc1Cl)c1ccccc1)c1ccccc1` stands 12.2%; under `CCCSc1nc2c(c(=O)n(C)c(=O)n2C)n1Cc1ccc(C)cc1`, 20.4%; under `O=C(NCCc1ccccc1)Oc1ccc(Cl)cc1`, 11%.
Under `Cc1ccc(O)c(NC(=S)NC(=O)COc2ccc(Br)cc2)c1` stands 92% (active); under `CCc1ccc(-c2nn(-c3ccccc3)cc2CSC(=N)N)cc1`, 21.2%.
For `N#Cc1ccc(OCCCN2CCC(C(O)(c3ccccc3)c3ccccc3)CC2)c(F)c1`, the inhibition was 25.9% (active).
Under `O=C(CCCN=C1NS(=O)(=O)c2ccccc21)OCC(=O)c1ccc(F)c(F)c1` stands 26.1% (active); under `Cc1onc(-c2ccccc2)c1C(=O)NNC(=S)NC(=O)c1ccc(F)cc1`, 50.7% (active); under `CCCc1cc(C(=O)Nc2ccc(C(=O)OC)cc2)cs1`, 11.2%.
Take `CCC(c1nnnn1Cc1ccco1)N(CCc1ccccc1)Cc1cc2cccc(C)c2[nH]c1=O` (stereo unspecified): the inhibition was 13.9%.
As for `CCCC1CCC(=NNC(=S)NCCc2ccccc2)CC1` (stereo unspecified), the figure is 13.2%.
As for `COc1ccc(C(=O)NC(=S)NNC(=O)c2c(-c3ccccc3)noc2C)cc1`, the figure is 14.4%.
As for `Cc1c(CNCCc2ccccc2)c(C(=O)O)c(C)n1-c1ccccc1`, the figure is 6.15%; as for `CCOc1ccc(Br)cc1CSC(=N)N`, 27.7% (active); as for `Nc1cccc2c1C(=O)N(Cc1nnc(-c3ccccc3Br)o1)C2=O`, 7.55%.
Regarding `CN(C(=O)CN(CCO)CC(=O)N(C)C(C)(C)Cc1ccccc1)C(C)(C)Cc1ccccc1`, the inhibition was 74.1% (active).
Consider `CC(=O)Oc1ccc(Cn2c(C)c(C(=O)NCc3ccc(C#N)cc3)sc2=O)cc1`, for which the inhibition is 45.6% (active).
On to `Nc1c(NCCc2ccccc2)c2ccccc2oc1=O`, for which the inhibition was 18%.
Under `O=C1CCCN2N=C(SCC(=O)Nc3ccc(Br)cc3)SC2=N1` stands 20%; under `CCC(c1nnnn1Cc1ccco1)N(CCc1ccccc1)Cc1cc2ccc(OC)cc2[nH]c1=O` (stereo unspecified), 15.3%; under `O=C(Cc1ccc(Cl)cc1)NC(=S)Nc1ccccc1O`, 92.6% (active).
Under `NC[C@H](Cc1ccccc1)NCCc1cc(C(F)(F)F)cc(C(F)(F)F)c1` stands 9.31%.
As for `Fc1ccc(NC(=S)N2CCc3[nH]c4ccccc4c3C2)cc1`, the figure is 22.9% (active); as for `COc1ccc(NC(=O)C(=O)NCC(c2ccco2)N2CCc3ccccc3C2)cc1` (stereo unspecified), 9.37%.
As for `O=C(Nc1ccc(F)cc1)Nc1nnc([C@H]2C[C@H](O)[C@@H](CO)O2)s1`, the inhibition was 2.16%.
As for `COc1ccc(C(=O)NC(=S)NNC(=O)CCc2ccccc2)cc1`, the figure is 58.5% (active).
As for `O=C(O)C1CC=CCC1C(=O)NCCc1ccccc1` (stereo unspecified), the figure is 3.62%; as for `CCCCCc1c(-c2ccc(OC)c(OC)c2)ncn1CCc1ccccc1OC`, 44.5% (active).
